Results on 72 compounds are retold here after ChEMBL document CHEMBL1765010, “Reversible competitive α-ketoheterocycle inhibitors of fatty acid amide hydrolase containing additional conformational constraints in the acyl side chain: orally active, long-acting analgesics” (J Med Chem, 2011).

Structures are written as SMILES. Some results are limits rather than exact numbers.

One assay deals with Mus musculus. Kind of assay: Inhibition of FAAH in C57Bl/6J mouse brain assessed as increase of arachidonic acid level at 30 mg/kg, ip after 1 hr relative to control. It is filed as functional. The note with it: route intraperitoneal. In a few lines:
(§1)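 Male C57Bl/6J mice (<6 months, 20–28 g) dosed i.p. at 30 mg/kg in 18:1:1 saline:ethanol:emulphor emulsion; brains taken 1 h later. One mouse in the initial screen, 3 per group in the follow-up. Brain homogenized in CHCl3:MeOH:Tris pH 8.0 with deuterated lipid standards; organic extract quantified by reverse-phase C18 LC-ESI-MS/MS against vehicle controls.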
Turning to `O=C(O)c1cccc(-c2cnc(C(=O)C3Cc4ccc(Oc5ccccc5)cc4C3)o2)n1` (stereo not given), the “fold change (FC)” value worked out at 0.8.

The test system of another assay is Mus musculus. Put plainly: Inhibition of FAAH in C57Bl/6J mouse brain assessed as increase of 2-arachidonoylglycerol level at 30 mg/kg, ip after 1 hr relative to control. It is filed as functional. To be noted: route intraperitoneal. Summed up:
as §1
Consider `O=C(O)c1cccc(-c2cnc(C(=O)C3Cc4ccc(Oc5ccccc5)cc4C3)o2)n1` (stereo not given), for which the “fold change (FC)” value is given as 0.9.

For a further assay, the target named is T1, Fatty-acid amide hydrolase 1 (Rattus norvegicus, UniProt P97612).
T1 sequence (P97612 whole entry): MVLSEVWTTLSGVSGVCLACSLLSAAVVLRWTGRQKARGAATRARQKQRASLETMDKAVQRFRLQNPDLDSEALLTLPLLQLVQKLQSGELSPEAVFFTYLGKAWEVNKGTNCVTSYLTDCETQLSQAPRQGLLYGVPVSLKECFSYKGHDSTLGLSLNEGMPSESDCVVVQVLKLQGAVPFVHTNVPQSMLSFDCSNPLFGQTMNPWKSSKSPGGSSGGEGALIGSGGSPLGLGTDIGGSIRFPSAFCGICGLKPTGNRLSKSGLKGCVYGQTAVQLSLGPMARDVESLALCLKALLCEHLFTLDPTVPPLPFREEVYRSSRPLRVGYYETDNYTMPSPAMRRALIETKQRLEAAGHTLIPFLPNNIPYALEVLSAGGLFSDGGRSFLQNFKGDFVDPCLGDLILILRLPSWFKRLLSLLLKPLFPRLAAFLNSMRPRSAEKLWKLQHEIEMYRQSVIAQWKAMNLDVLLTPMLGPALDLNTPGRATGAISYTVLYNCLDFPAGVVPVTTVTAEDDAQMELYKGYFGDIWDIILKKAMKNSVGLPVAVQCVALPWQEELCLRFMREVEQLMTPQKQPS
Kind of assay: Inhibition of rat FAAH expressed in E. coli assessed as [14C]-labeled oleamide to oleic acid conversion.
Details: not given
For the compound `O=C(O)c1cccc(-c2cnc(C(=O)[C@@H]3Cc4ccc(OCc5ccccc5)cc4C3)o2)n1`, the Ki (commonly a dissociation constant, usually derived from enzyme kinetics or from competition with a known ligand) came to 660 nM.
As to `COC(=O)c1cnc(C(=O)[C@H]2CCc3cc(-c4ccccc4)ccc3C2)o1`, the inhibitory constant (Ki) is 55 nM.
Consider `O=C(c1ncc(I)o1)[C@@H]1CCc2cc(OCc3ccccc3)ccc2C1`, for which the Ki is 700 nM.
In the case of `O=C(c1ncco1)[C@@H]1CCc2cc(-c3ccccc3)ccc2C1`, the Ki is 460 nM.
The same measure, in the same setting: the result for `COC(=O)c1nnc(C(=O)[C@H]2CCc3cc(Oc4ccccc4)ccc3C2)o1` reads 1.5 nM.
Same read-out and setting: then `O=C(O)c1cccc(-c2cnc(C(=O)C3Cc4ccc(-c5ccccc5)cc4C3)o2)n1` (racemic), with 57 nM.
The same measure, in the same setting: the result for `N#Cc1cnc(C(=O)[C@H]2CCc3cc(-c4ccccc4)ccc3C2)o1` reads 3.4 nM.
Take `COC(=O)c1cccc(-c2cnc(C(=O)[C@@H]3CCc4cc(-c5ccccc5)ccc4C3)o2)n1`: the Ki is 700 nM.
Take `O=C(c1ncc(-c2ccccn2)o1)[C@@H]1CCc2cc(-c3ccccc3)ccc2C1`: the Ki came out at 240 nM.
For `O=C(c1ncc(-c2ccccn2)o1)[C@H]1CCc2cc(-c3ccccc3)ccc2C1`, the Ki was determined as 7.2 nM.
Still for that read-out and setting: then `COC(=O)c1nnc(C(=O)[C@@H]2CCc3cc(Oc4ccccc4)ccc3C2)o1`, with 1.6 nM; and `N#Cc1cnc(C(=O)[C@@H]2CCc3cc(-c4ccccc4)ccc3C2)o1`, with 62 nM.
With `O=C(c1ncco1)[C@H]1CCc2ccccc2C1`, the Ki came to 5100 nM.
Same read-out and setting: the result for `COC(=O)c1cccc(-c2cnc(C(=O)[C@H]3Cc4ccc(Oc5ccccc5)cc4C3)o2)n1` reads 98 nM; that for `O=C(c1ncco1)[C@@H]1CCc2cc(OCc3ccccc3)ccc2C1`, 87 nM.
As for `COC(=O)c1cnc(C(=O)[C@@H]2CCc3cc(OCc4ccccc4)ccc3C2)o1`, the Ki was 53 nM.
The same measure, in the same setting: the result for `O=C(O)c1cccc(-c2cnc(C(=O)[C@H]3CCc4cc(-c5ccccc5)ccc4C3)o2)n1` reads 39 nM; that for `COC(=O)c1cnc(C(=O)[C@@H]2CCc3cc(Oc4ccccc4)ccc3C2)o1`, 59 nM; that for `O=C(c1ncco1)[C@@H]1CCc2cc(Oc3ccccc3)ccc2C1`, 410 nM.
Still for that read-out and setting: the result for `COC(=O)c1cccc(-c2cnc(C(=O)[C@@H]3CCc4cc(OCc5ccccc5)ccc4C3)o2)n1` reads 4500 nM; that for `COC(=O)c1cccc(-c2cnc(C(=O)[C@@H]3CCc4cc(Oc5ccccc5)ccc4C3)o2)n1`, 870 nM.
For the compound `O=C(c1ncc(-c2ccccn2)o1)[C@H]1Cc2ccc(-c3ccccc3)cc2C1`, the Ki is 1.9 nM.
On the same count and under the same terms, the result for `O=C(c1ncc(I)o1)C1CCc2cc(OCc3ccccc3)ccc2C1` (racemic) reads 8 nM.
On the same count and under the same terms, then `COC(=O)c1cccc(-c2cnc(C(=O)[C@H]3CCc4cc(-c5ccccc5)ccc4C3)o2)n1`, with 27 nM; and `O=C(c1ncc(-c2ccccn2)o1)[C@H]1Cc2ccc(OCc3ccccc3)cc2C1`, with 1.4 nM.
Still for that read-out and setting: the result for `O=C(c1ncc(I)o1)[C@H]1CCc2cc(OCc3ccccc3)ccc2C1` reads 4.1 nM; that for `COC(=O)c1cccc(-c2cnc(C(=O)[C@@H]3Cc4ccc(OCc5ccccc5)cc4C3)o2)n1`, 130 nM.
With `O=C(c1ncc(-c2ccccn2)o1)[C@@H]1CCc2cc(Oc3ccccc3)ccc2C1`, the Ki was determined as 290 nM.
The same measure, in the same setting: the result for `O=C(O)c1cccc(-c2cnc(C(=O)[C@H]3CCc4cc(OCc5ccccc5)ccc4C3)o2)n1` reads 34 nM; that for `O=C(c1ncc(-c2ccccn2)o1)[C@H]1CCc2ccccc2C1`, 430 nM; that for `O=C(c1ncco1)[C@@H]1Cc2ccc(Oc3ccccc3)cc2C1`, 200 nM.
In the case of `COC(=O)c1cnc(C(=O)[C@@H]2CCc3cc(-c4ccccc4)ccc3C2)o1`, the Ki is 1400 nM.
Still for that read-out and setting: the result for `O=C(O)c1cccc(-c2cnc(C(=O)[C@H]3Cc4ccc(OCc5ccccc5)cc4C3)o2)n1` reads 51 nM; that for `O=C(c1ncco1)[C@H]1CCc2cc(-c3ccccc3)ccc2C1`, 57 nM.
The same measure, in the same setting: then `N#Cc1cnc(C(=O)[C@@H]2CCc3cc(OCc4ccccc4)ccc3C2)o1`, with 120 nM.
Same read-out and setting: the result for `COC(=O)c1cnc(C(=O)[C@H]2CCc3cc(OCc4ccccc4)ccc3C2)o1` reads 2.9 nM.
With `COC(=O)c1cccc(-c2cnc(C(=O)[C@H]3CCc4cc(OCc5ccccc5)ccc4C3)o2)n1`, the Ki was determined as 18 nM.
Still for that read-out and setting: the result for `O=C(c1nnc(-c2ccccn2)o1)[C@H]1CCc2cc(Oc3ccccc3)ccc2C1` reads 1 nM; that for `N#Cc1cnc(C(=O)[C@H]2CCc3cc(OCc4ccccc4)ccc3C2)o1`, 3.2 nM.
On the same count and under the same terms, the result for `O=C(c1ncc(-c2ccccn2)o1)[C@@H]1Cc2ccc(OCc3ccccc3)cc2C1` reads 110 nM; that for `COC(=O)c1cccc(-c2cnc(C(=O)[C@H]3Cc4ccc(OCc5ccccc5)cc4C3)o2)n1`, 5.8 nM.
On the same count and under the same terms, the result for `O=C(O)c1cccc(-c2cnc(C(=O)[C@H]3Cc4ccc(Oc5ccccc5)cc4C3)o2)n1` reads 71 nM; that for `O=C(c1nnc(-c2ccccn2)o1)[C@@H]1CCc2cc(Oc3ccccc3)ccc2C1`, 6.3 nM; that for `O=C(c1nnco1)[C@H]1CCc2cc(Oc3ccccc3)ccc2C1`, 0.5 nM.
Turning to `O=C(c1ncco1)[C@H]1Cc2ccc(-c3ccccc3)cc2C1`, the Ki came to 27 nM.
Still for that read-out and setting: the result for `O=C(c1ncco1)[C@H]1CCc2cc(Oc3ccccc3)ccc2C1` reads 2.2 nM.
As for `COC(=O)c1cnc(C(=O)[C@H]2CCc3cc(Oc4ccccc4)ccc3C2)o1`, the Ki was 5.4 nM.
On the same count and under the same terms, the result for `O=C(c1ncc(-c2ccccn2)o1)[C@@H]1Cc2ccc(-c3ccccc3)cc2C1` reads 600 nM; that for `O=C(c1ncc(-c2ccccn2)o1)[C@H]1Cc2ccc(Oc3ccccc3)cc2C1`, 2.1 nM; that for `O=C(O)c1cccc(-c2cnc(C(=O)[C@@H]3CCc4cc(-c5ccccc5)ccc4C3)o2)n1`, 500 nM.
Still for that read-out and setting: the result for `O=C(O)c1cccc(-c2cnc(C(=O)[C@@H]3Cc4ccc(Oc5ccccc5)cc4C3)o2)n1` reads 550 nM; that for `O=C(c1ncco1)[C@H]1Cc2ccc(Oc3ccccc3)cc2C1`, 10 nM; that for `O=C(c1ncco1)[C@H]1CCc2cc(OCc3ccccc3)ccc2C1`, 6.1 nM.
With `O=C(c1ncc(-c2ccccn2)o1)[C@@H]1CCc2ccccc2C1`, the Ki was 3200 nM.
For `COC(=O)c1cccc(-c2cnc(C(=O)[C@H]3CCc4cc(Oc5ccccc5)ccc4C3)o2)n1`, the Ki came to 2.2 nM.
As for `COC(=O)c1cccc(-c2cnc(C(=O)C3Cc4ccc(-c5ccccc5)cc4C3)o2)n1` (racemic), the Ki came to 6.2 nM.
Same read-out and setting: the result for `O=C(c1ncc(-c2ccccn2)o1)[C@@H]1Cc2ccc(Oc3ccccc3)cc2C1` reads 42 nM; that for `O=C(c1nnco1)[C@@H]1CCc2cc(Oc3ccccc3)ccc2C1`, 1.4 nM.
On the same count and under the same terms, then `O=C(O)c1cccc(-c2cnc(C(=O)[C@@H]3CCc4cc(Oc5ccccc5)ccc4C3)o2)n1`, with 220 nM.
On the same count and under the same terms, then `O=C(c1ncco1)[C@@H]1CCc2ccccc2C1`, with 12000 nM.
For the compound `N#Cc1cnc(C(=O)[C@@H]2CCc3cc(Oc4ccccc4)ccc3C2)o1`, the Ki worked out at 54 nM.
On the same count and under the same terms, then `N#Cc1cnc(C(=O)[C@H]2CCc3cc(Oc4ccccc4)ccc3C2)o1`, with 1.3 nM; and `COC(=O)c1cccc(-c2cnc(C(=O)[C@@H]3Cc4ccc(Oc5ccccc5)cc4C3)o2)n1`, with 790 nM.
The same measure, in the same setting: the result for `O=C(c1ncco1)[C@@H]1Cc2ccc(-c3ccccc3)cc2C1` reads 140 nM; that for `O=C(c1ncc(-c2ccccn2)o1)[C@@H]1CCc2cc(OCc3ccccc3)ccc2C1`, 300 nM.
As to `O=C(O)c1cccc(-c2cnc(C(=O)[C@@H]3CCc4cc(OCc5ccccc5)ccc4C3)o2)n1`, the Ki was 740 nM.
On to `O=C(c1ncc(-c2ccccn2)o1)[C@H]1CCc2cc(OCc3ccccc3)ccc2C1`, for which the Ki was determined as 3.2 nM.

Molecular target in a further assay: not listed separately
Put plainly: Inhibition of full-length human FAAH expressed in COS-7 cells assessed as [14C]-labeled oleamide to oleic acid conversion. It is filed as cell-based.
Details: not given
In a few lines: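 Substrate 20 μM 14C-oleamide; three inhibitor concentrations. Reaction stopped in 0.1 N HCl at three time points, extracted with EtOAc and read by TLC.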
For the compound `COC(=O)c1cccc(-c2cnc(C(=O)C3CCc4cc(OCc5ccccc5)ccc4C3)o2)n1` (racemic), the Ki is more than 10000 nM.
On the same count and under the same terms, then `COC(=O)c1cccc(-c2cnc(C(=O)C3Cc4ccc(OCc5ccccc5)cc4C3)o2)n1` (racemic), with more than 10000 nM; and `O=C(c1ncco1)C1CCc2cc(OCc3ccccc3)ccc2C1` (racemic), with more than 10000 nM.
The same measure, in the same setting: the result for `O=C(c1ncco1)C1Cc2ccc(OCc3ccccc3)cc2C1` (racemic) reads more than 24 nM.

For a further assay, the system named is Mus musculus. Put plainly: Inhibition of FAAH in C57Bl/6J mouse brain assessed as increase of N-palmitoyl ethanolamine level at 30 mg/kg, ip after 1 hr relative to control. It is filed as functional. To be noted: route intraperitoneal. Summed up:
as §1
Consider `O=C(O)c1cccc(-c2cnc(C(=O)C3Cc4ccc(Oc5ccccc5)cc4C3)o2)n1` (stereo not given), for which the “fold change (FC)” value came to 1.2.

The subject of another assay is Mus musculus. Kind of assay: Inhibition of FAAH in C57Bl/6J mouse brain assessed as increase of anandamide level at 30 mg/kg, ip after 1 hr relative to control. The format is functional. The note with it: route intraperitoneal. Summed up:
as §1
Consider `O=C(O)c1cccc(-c2cnc(C(=O)C3Cc4ccc(Oc5ccccc5)cc4C3)o2)n1` (stereo not given), for which the “fold change (FC)” value came to 1.
